High-throughput results as filed in PubChem.
The entries come from a sample that favours hits as a whole.
UPR XBP1 act – adaptive UPR (XBP1) activation | activation, % at 20 µM | 330,000 compounds, 0.33% hits | AID 463104 | CHO-XBP1 luciferase reporter, IRE1-XBP1 UPR activation, luminescence; percent of tunicamycin response, DMSO as zero;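 active = versus positive control, 20 µM dose yields 30% or more activation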;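 also: 100% = tunicamycin at 10 µg/mL and 0% = DMSO only wells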
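incubation = overnight seeding at 37 °C, 6 h compound treatment at 37 °C | assay system = CHO-XBP1 cells stably carrying IRE1-XBP1-driven luciferase reporter | input = 1000 cells per well | detection = luciferase luminescence | dosing = single point, 20 µM final compound, 1% DMSO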
Dynein transport – dynein cargo transport inhibition. 3617.4 mouse cells, GR-EGFP nuclear translocation imaging; test concentration mostly 20 µM; stimulated with dexamethasone, 1 µM; active compounds read low. z-score, hits read low. 220,000 compounds, 0.47% hits;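 active = plate z-score of nuclear minus cytoplasmic receptor signal below a set negative limit, without overly bright fluorescence or cell loss, cut at about -3.5 in these data, passing the limit was not always enough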;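 also: z-score of nuclear minus cytoplasmic ring GR-EGFP intensity difference per well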
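Buffer or medium – tet-free medium with charcoal-stripped serum · Signal – automated 10x imaging of fixed Hoechst-stained cells · Also added – dexamethasone agonist, 1.0 µM final, for 30 min · Incubation – induction 48 h, compound 1 h, agonist 30 min · Read-out – GR-EGFP nuclear translocation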
CHOP inhibitor – CHOP inhibition in unfolded protein response | 220,000 compounds, 3.8% hits | AID 2732 | inhibition, % at 10 µM | CHO-K1 CHOP-promoter luciferase, tunicamycin-induced, 15-18 h;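 active = compounds that reduced the stress-induced luciferase reporter signal by more than about 70% of percent inhibition, limit read from the data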;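 also: 0% = tunicamycin plus vehicle and 100% = wells without tunicamycin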
UPR CHOP act – apoptotic UPR (CHOP) activation; CHO-CHOP luciferase reporter, luminescence; percent of tunicamycin response over DMSO baseline; AID 449763; activation, % at 10 µM; 330,000 compounds, 0.34% hits;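 active = at 10 µM dose, activation of 40% or more, normalized to positive control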;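 also: 100% = tunicamycin at 10 µg/mL and 0% = DMSO alone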
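Assay system: CHO-CHOP cells, stable luciferase reporter of PERK-eIF2a-CHOP signalling / Buffer or medium: F12 plus 10% serum / Compound dosing: one dose, 10 µM in 0.5% DMSO / Times: 6 h compound treatment, 37 °C / Technique: luciferase luminescence / Read-out: % reporter activation, DMSO baseline versus tunicamycin full activation / Benchmarks: tunicamycin and DMSO controls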
L major viab – reduces viability of Leishmania major promastigotes; inhibition, % at 10 µM; resazurin fluorescence viability; AID 1063; 200,000 compounds, 9% hits; in the data active = inhibition above about 50%;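 also: promastigotes grown with compound for 44 hours at 28 °C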
T cruzi repl – T. cruzi replication inhibition | T. cruzi beta-gal in NIH3T3, luminescence, 90 h | inhibition, % (test concentration not listed) | 300,000 compounds, 1.4% hits;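 active = mean inhibition across valid replicates above about 55%, limit read from the data; inconclusive = mean below that limit but half or more replicates reach it; inactive = mean below it, under half of replicates reach it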;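 also: signal also drops with host cell toxicity which is not excluded here; 0% = plate median of DMSO wells and 100% = zero luminescence signal; higher percent means less beta-gal luminescence so fewer parasites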
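System: Mouse NIH/3T3 fibroblasts infected with β-gal-expressing T. cruzi Tulahuen C4 | Quantity: NIH/3T3 cells, 5,000 per well | Reagent: 5000 reporter trypomastigotes per well | Dosing: Compound pinned at 50 nL/well, DMSO | Schedule: 3 h host attachment, then at least 90 h co-culture | Detection: GalScreen luminescence, 60 min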
* marks the source's active call; other numbers are inactive results; ? = inconclusive; . = no result given.

SMILES	UPR XBP1 act	Dynein transport	CHOP inhibitor	UPR CHOP act	L major viab	T cruzi repl
O=C(COC(=O)c1ccccc1Br)NCc1cccs1	3	.	.	2	.	.
O=C(CSc1ccc2ccccc2c1)Nc1ccc(S(=O)(=O)Nc2nccs2)cc1	0	0.1	29	0	54*	-29
O=C(c1ccc(Cl)cc1)C1CCCN(Cc2ccc(Oc3ncccn3)cc2)C1 (configuration not stated)	-1	-0.46	18	-1	86*	48
COCCCn1c(=O)c2sccc2n(Cc2ccc(C)cc2)c1=O	-2	.	.	0	.	4
CCc1c(C)c(C#N)c2nc3ccccc3n2c1Cl	.	-1.1	110*	.	101*	30
CCOC(=O)C1(Cc2ccccc2C(F)(F)F)CCN(C2CCCC2)CC1	-4	-0.59	22	2	80*	.
O=C(CSc1nnc(CNc2ccc(F)cc2)o1)N1CCN(C(=O)c2ccco2)CC1	0	-0.17	11	-2	-5	-8
O=C1N=C2SCCN2/C1=C\c1ccccc1Cl	2	-0.33	25	-4	100*	0
COc1ccc(CCNC(=O)C2CCN(S(=O)(=O)c3c(C)noc3C)CC2)cc1OC	-2	0.14	-12	-1	53*	10
Cc1ccc(C(C)C)c(OCCNS(C)(=O)=O)c1	0	-0.1	7	1	-2	-6
CN(C)c1ccc(NC(=O)C2C3C=CC(C3)C2C(=O)O)cc1 (configuration not stated)	-8	.	.	1	.	41
CCCCNS(=O)(=O)c1ccc(NC(=O)C(Sc2ccccc2)c2ccccc2)cc1 (configuration not stated)	.	0.89	36	.	79*	43
O=C(O)c1cccc(N2C(=O)/C(=C/c3ccc(SCc4ccc(Cl)cc4)o3)SC2=S)c1	.	-0.1	75*	.	14	.
C=CCN1c2ccccc2C(=O)CS1(=O)=O	0	.	.	1	.	.
Cc1ccc(Cl)cc1NC(=S)N/N=C/c1cccc2ccccc12	19	0.76	-36	0	.	59*
CC1CCN(C(=O)CSc2nc3ccccc3[nH]2)CC1	2	0.48	3	5	2	-2
Cc1ccc2cc(C)c(N3CCN(c4ccccn4)CC3)nc2c1	2	-0.83	74*	1	5	-1
CC1CCCCC12NC(=S)N(c1ccccc1)N2 (configuration not stated)	2	-0.16	10	1	.	8
CCOC(=O)c1c(NC(=O)CN2CCCCC2)sc(CN(C)C)c1-c1ccccc1	-1	0.25	-7	1	52*	68*
CCC1=Nc2cc(C(=O)NCc3ccco3)ccc2Sc2ccc(C)cc21	.	-0.5	-26	.	67*	16
S=C1Cc2ccccc2N1	.	0.4	107*	.	.	60*
CCN(CC)c1ccc(C=Nc2ccc(OC)c(S(=O)(=O)N3CCOCC3)c2)c(O)c1	0	.	.	1	.	.
COc1cccc(-n2c(CN3CCN(c4ccccn4)CC3)nc3ccc([N+](=O)[O-])cc3c2=O)c1	0	-0.3	43	0	16	-10
CCOC(=O)C1CCN(Cc2ccc(OCc3ccccc3)cc2)CC1	5	.	.	1	.	8
Cc1cccc(NC(=O)CSc2nnc(Cn3nnc(-c4ccccc4)n3)n2-c2ccccc2)c1	2	2.4	78*	1	0	5
SMILES	UPR XBP1 act	Dynein transport	CHOP inhibitor	UPR CHOP act	L major viab	T cruzi repl
CCOC(=O)c1nnn(-c2nonc2N)c1C	-3	-0.79	17	-1	-4	-4
O=C(c1ccc(Cn2c(=O)[nH]c3ccccc3c2=O)cc1)N1CCN(c2ccccn2)CC1	-1	-0.16	21	1	44	-4
O=C(Nc1ccc2c(c1)OCCO2)c1ccc(Br)s1	.	-0.23	27	.	54*	1
Cc1cc(C)c(S(=O)(=O)c2ccc(F)cc2C)c(Cl)n1	4	.	.	0	.	55*
C=CCc1cccc2cc(C(=O)Nc3ccc(F)cc3)c(=O)oc12	2	0.27	-21	6	23	-6
Cn1cc(CN2CCN(c3cnccn3)CC2)c(-c2cccc(Cl)c2)n1	-2	0.42	9	1	27	12
CCOc1ccccc1OCCn1ncc2ccc(OC)c(OC)c2c1=O	-1	1.1	-6	3	5	10
O=C(c1ccc(F)cc1)N1CCN(c2ccc([N+](=O)[O-])c(N3CCOCC3)c2)CC1	1	-0.19	17	1	57*	7
CC(C)Cc1cc(C(=O)N2CCN(C(c3ccccc3)c3ccccc3)CC2)no1	-1	0.0083	23	-1	-3	21
COc1ccc(NC(=S)NC2CCCCCC2)c(OC)c1	0	-0.039	-16	8	77*	-4
Cc1ccc(-c2cc3c(N=O)c4ccccc4c-3n[nH]2)cc1	-6	0.9	65	-9	41	20
Cc1nnc(NC(=O)c2ccc(S(=O)(=O)N3CC(C)CC(C)C3)cc2)o1 (configuration not stated)	7	.	.	0	.	-5
C=CCN1C(=O)N/C(=C/c2ccc(N3CCOCC3)o2)C1=O	-4	-1.5	94*	28	7	48
CCOC(=O)N1CCN(Cc2nc(N)nc(Nc3ccc(OC)cc3)n2)CC1	-1	2.5	5	-1	7	-13
CN1C(=S)N(c2cccnc2)C(=O)/C1=C\c1ccc(N(C)C)cc1	.	0.93	-14	.	-2	-6
CC1(C)CC(=O)c2cc(C(=O)N3CCCC(C)(C)C3)c(=O)n(-c3ccccc3)c2C1	-4	-1.1	-11	-2	83*	4
CSCCC(=O)Nc1nc(-c2ccccn2)cs1	.	-0.26	-8	.	88*	.
OCC(O)/C=N/Nc1nc(N2CCCCC2)nc(N2CCCCC2)n1 (configuration not stated)	-7	-1.1	0	-1	-14	8
COc1ccc(C[C@H]2CN3C(=NC[C@H]3Cc3ccccc3)N2CCNC(=O)CCC2CCCCC2)cc1	2	0.24	-2	-1	76*	7
CCn1c(/C=C/c2ccccc2)nc2ccccc21	0	0.08	13	1	77*	-4
COc1ccccc1C(=O)NC(=S)Nc1ccc(N2CCCC2)cc1	-1	-0.058	14	3	1	56*
CN(C(=O)COC(=O)/C=C/c1ccc(Cl)c(Cl)c1)c1c(N)n(Cc2ccccc2)c(=O)[nH]c1=O	-1	.	.	2	.	-3
